Screening data from PubChem BioAssay.
Compounds with a hit are over-represented: about 4.9% of the library has one in this group of screens.
CHT PAM – human CHT allosteric activation; hit rate 0.49% among 310,000; AID 488977; B-score at 10 µM; CHT-expressing cells, membrane potential dye, choline EC20; active compounds read high; LV-AA mutant CHT in HEK293 cells; Q9GZV3;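 active means initial fluorescence not abnormally high and integrated response B-score, plate-corrected, over 3 SD above library mean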
Target sequence (Q9GZV3 whole entry, looked up): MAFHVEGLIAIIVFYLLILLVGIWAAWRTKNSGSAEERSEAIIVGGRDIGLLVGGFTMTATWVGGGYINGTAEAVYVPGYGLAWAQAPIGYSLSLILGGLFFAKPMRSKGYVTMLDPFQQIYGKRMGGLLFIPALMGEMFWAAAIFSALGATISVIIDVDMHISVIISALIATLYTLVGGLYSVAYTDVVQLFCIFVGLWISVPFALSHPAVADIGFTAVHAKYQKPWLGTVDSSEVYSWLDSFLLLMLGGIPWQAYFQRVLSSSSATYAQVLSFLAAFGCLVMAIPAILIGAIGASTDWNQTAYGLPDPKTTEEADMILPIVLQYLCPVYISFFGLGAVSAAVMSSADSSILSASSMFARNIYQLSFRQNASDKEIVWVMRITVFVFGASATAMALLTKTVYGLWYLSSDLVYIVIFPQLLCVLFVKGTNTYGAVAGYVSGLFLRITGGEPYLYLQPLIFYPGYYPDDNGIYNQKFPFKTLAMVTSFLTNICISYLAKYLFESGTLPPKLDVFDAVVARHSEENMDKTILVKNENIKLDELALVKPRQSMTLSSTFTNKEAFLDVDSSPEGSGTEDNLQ
HSF1 inhib – HSF1 inhibition | NIH3T3-HGL HSE-luciferase, MG132-induced, luminescence 8 h; active compounds read low | activity change, negative = inhibition, % at 7.5 µM (by protocol) | hit rate 0.77% among 300,000 | AID 2098;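 active means more than half of replicate wells show activity change below -50%, luminescence cut by over half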;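 further: luciferase reports HSF-1 transcriptional activity via heat shock element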
CHT block – human CHT choline transport inhibition; AID 488975; hit rate 0.86% among 310,000; B-score at 10 µM; Q9GZV3; CHT-expressing cells, membrane potential dye, choline response; active compounds read low;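 active means B-score over 3 SD under the library average, and starting fluorescence ratio not unusually high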;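 further: choline stimulus applied at its EC90 after an EC20 pre-addition; B-score computed on integrated fluorescence ratio after choline addition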
PHOSPHO1 block – inhibitors of human PHOSPHO1 phosphatase. hit rate 1.1% among 290,000. inhibition, % at 13.3 µM. recombinant PHOSPHO1, absorbance phosphatase assay. Q8TCT1; in the data active means inhibition above about 60%
Lipid droplet – modulators of hepatic lipid droplet formation; inhibition, % at 6.5 µM; AML12 mouse hepatocytes, oleate lipid droplets, BODIPY imaging; hit rate 0.4% among 240,000; AID 1656;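 active means lipid droplet intensity inhibited by at least 50%, with more than 500 cells counted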
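System: AML12 hepatocytes (mouse). Probe or stimulus: oleic acid at 100 µM to induce lipid droplet formation. Times: overnight treatment with compound plus oleate. Detection: Image-based BODIPY and DAPI two-channel analysis. Evaluation: percent inhibition of filter-corrected integrated lipid droplet intensity per well.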
HSF-1 act – increases HSF-1 driven luciferase reporter signal. AID 504408. NIH3T3-HGL HSF-1 luciferase reporter, MG132, 8 h; 100% = twice DMSO control signal. activation, % at 9 µM. hit rate 1.7% among 300,000;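 active means mean replicate activation of at least 50% with a set share of replicates each reaching 50%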
CHT inh conf – human CHT inhibition, confirmatory screen | shares compounds with CHT block | CHT-expressing cells, choline membrane potential dye; LV-to-AA substituted CHT, HEK293 cells | CHT activity remaining % of control (active compounds read low), % at 10 µM | hit rate 70% among 2,400 | AID 493221;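 active means choline transporter activity left, mean of duplicates at 10 µM, below buffer-only control mean minus 3 SD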;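 further: depolarization triggered by choline at its EC90 following an EC20 pre-addition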
HEK293 CHT ctr – counter-screen for CHT inhibitors: effect in parental HEK293 cells | shares compounds with CHT block | membrane potential dye, choline response; active = decrease or increase beyond buffer ±3SD | membrane potential ratio readout (active if shifted either direction beyond buffer ±3SD; no single direction) at 10 µM | hit rate 4% among 2,400 | AID 493222;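 further: parental cells lack the transporter so any hit is non-specific; ratio is peak minus trough fluorescence over baseline after EC90 choline challenge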
Of the large screens only hits and unclear results are named; the others gave an inactive call (follow-up assays come after a bar, where shown).

Cc1ccc(S(=O)(=O)C(NC(=O)c2ccccc2)=C(Cl)Cl)cc1	none (no result: PHOSPHO1 block, Lipid droplet)
CN(CCCC(=O)NCc1ccccc1)S(=O)(=O)c1ccc([N+](=O)[O-])cc1	none
O=C(CNC(=O)c1ccc(Cl)cc1)NC1CCCCC1	none
O=C(N/N=C/c1cccc(Oc2ccccc2)c1)c1ccccc1F	none
COc1ccc(C(=O)C2CCCN(C(=O)C3=CCCC3)C2)c(C)c1 (configuration not stated)	CHT block -5 | CHT inh conf 35% | HEK293 CHT ctr inactive
CCOc1ccccc1NC(=O)CSc1nnc(NC(=O)c2ccco2)s1	none
O=C(NCCCN1CCN(Cc2ccccc2)CC1)C1CCN(S(=O)(=O)N2CCC3(CC2)OCCO3)CC1	none
CC#CCN(CC#CC)S(=O)(=O)c1ccc(-n2cnnn2)c(OC)c1	CHT block -6.8 (no result: Lipid droplet) | CHT inh conf 59% | HEK293 CHT ctr inactive
c1ccc(CN2CCN(c3nc4ccccc4n4cnnc34)CC2)cc1	CHT block -5.5 (no result: Lipid droplet) | CHT inh conf 59% | HEK293 CHT ctr inactive
Cc1ccc(S(=O)(=O)NCCC(=O)N2CCC(Cc3ccccc3)CC2)cc1	none (no result: PHOSPHO1 block, Lipid droplet) | CHT inh conf inactive | HEK293 CHT ctr inactive
CCNC(=O)n1nccc1C(C)Oc1cccc(C(F)(F)F)c1 (configuration not stated)	none (no result: Lipid droplet)
CC1CC(C)CN(C(=O)COc2ccc([N+](=O)[O-])cc2Cl)C1 (configuration not stated)	CHT block -6.1 | CHT inh conf inactive | HEK293 CHT ctr inactive
Cc1ccc(-c2nc(SCC(=O)NCCN3C(=O)CSC3=O)[nH]c2-c2ccc(C)cc2)cc1	none (no result: Lipid droplet)
CC(C)Nc1nc(Cl)nc(N(C#N)CN2C(=O)c3ccccc3C2=O)n1	CHT block -6.9, HSF-1 act 204 | CHT inh conf 40% | HEK293 CHT ctr inactive
COc1ccc(Cl)cc1N1C(=NC(=O)C2CCCO2)SC2CS(=O)(=O)CC21 (configuration not stated)	none
Cc1cc(NS(=O)(=O)c2ccc(NC(=O)/C=C/c3c(F)cccc3Cl)cc2)nc(C)n1	CHT block -5.68 (no result: PHOSPHO1 block) | CHT inh conf 31.2% | HEK293 CHT ctr inactive
COc1ccc(-c2nc3ccccc3[nH]2)cc1	none
COc1cc(/C=C2/CC/C(=C/c3ccc(O)c(OC)c3)C2=O)ccc1O	none
O=C(Nc1ccc(S(=O)(=O)Nc2nccs2)cc1)c1c(F)c(F)c(F)c(F)c1F	CHT block -5.05 (no result: PHOSPHO1 block) | CHT inh conf 35.3% | HEK293 CHT ctr inactive
CCCOc1ccc(C(CC(=O)O)NC(=O)CC(c2ccccc2)c2ccccc2)cc1 (configuration not stated)	CHT block -6.8 | CHT inh conf 24% | HEK293 CHT ctr inactive
NC(=O)COC(=O)c1ccc(Cl)c(S(=O)(=O)N2CCN(c3ccc(F)cc3)CC2)c1	CHT block -7.1 | CHT inh conf 59% | HEK293 CHT ctr inactive
Cc1ccc(Cn2ccc(-c3cnc(-c4ccccc4)s3)n2)cc1	none
N#C/C(=N\Nc1ccc(Cl)cc1)C(N)=S	CHT block -8.1 | CHT inh conf 39% | HEK293 CHT ctr inactive
CC(=O)NC(CCS(C)(=O)=O)C(=O)Nc1cccc(C(C)=O)c1 (configuration not stated)	none
CCN(CC)c1ncnc2c1[nH]c1ccccc12	CHT block -6.6 | CHT inh conf 52% | HEK293 CHT ctr inactive
CCOC(=O)C1(Cc2ccccc2C)CCCN(Cc2cc(OC)c(O)c(OC)c2)C1 (configuration not stated)	none
Cc1ccc(NC(=S)Nc2cccc3cnccc23)cc1C	CHT block -5.9 | CHT inh conf 54% | HEK293 CHT ctr inactive
CCCc1ccc2oc(C(=O)N3CCC(C(N)=O)(N4CCCCC4)CC3)c(C)c2c1	none
CC1CC(C)(C)N(C(=O)CN2C(=O)c3ccccc3C2=O)c2ccccc21 (configuration not stated)	CHT block -16 | CHT inh conf 62% | HEK293 CHT ctr inactive
Oc1c(Br)cc(Br)cc1/C=N/c1nc2c(s1)CCCC2	CHT block -12 (no result: PHOSPHO1 block, Lipid droplet) | CHT inh conf 57% | HEK293 CHT ctr inactive
CC(NS(=O)(=O)OCC(Cl)(Cl)Cl)c1ccc(Br)cc1 (configuration not stated)	CHT block -5.18 | CHT inh conf 67.3% | HEK293 CHT ctr inactive
CCOC(=O)c1cnc2c(C(F)(F)F)cccc2c1N1CCOCC1	CHT block -5.8 | CHT inh conf 52% | HEK293 CHT ctr inactive
Cc1nn(-c2ccccc2)c2[nH]c(=O)cc(C(F)(F)F)c12	CHT block -5.2 | CHT inh conf 37% | HEK293 CHT ctr inactive
Cn1nc(C(F)(F)F)c(-c2ccccc2)c1NC(=O)c1ccco1	CHT block -5.6 | CHT inh conf 36% | HEK293 CHT ctr inactive
CCS(=O)(=O)N1CCC(C(=O)Oc2ccccc2Br)CC1	none (no result: PHOSPHO1 block)
Cc1cc(C(=O)N/N=C/c2cn[nH]c2-c2ccccc2)cs1	none
O=C(O)CC(NC(=O)C1c2ccccc2Oc2ccccc21)c1ccc(OC2CCCC2)cc1 (configuration not stated)	CHT block -5.2 | CHT inh conf inactive | HEK293 CHT ctr inactive
COc1cccc(NC(=O)CSc2nnc(Cn3cnc([N+](=O)[O-])n3)n2C)c1	none
CCCCn1nc2cc(C(=O)NC3CCCc4ccccc43)ccc2c1OCC (configuration not stated)	CHT block -9.6 (no result: Lipid droplet) | CHT inh conf 21% | HEK293 CHT ctr inactive
Cc1ccc(C(C)C)c(OCC(=O)NS(=O)(=O)c2ccc(Cl)cc2)c1	CHT block -6.4 | CHT inh conf 14% | HEK293 CHT ctr inactive
C=C1CCC[C@]2(C)C[C@H]3OC(=O)C(CNCCN(C)C)[C@H]3CC12 (some centres not stated)	none (no result: PHOSPHO1 block, Lipid droplet)
CCC(C(=O)NCCCN1CC(C)CC(C)C1)n1nc(C)c2sc3ccccc3c2c1=O (configuration not stated)	CHT block -8.8 | CHT inh conf 16.5% | HEK293 CHT ctr inactive
CCc1cccc(C)c1NC(=O)c1ccc(CN2CCc3ccccc3C2)cc1	CHT block -5.44 | CHT inh conf 70.8% | HEK293 CHT ctr inactive
CCSCc1nnc(SCC(=O)Nc2cc(F)ccc2C)n1C	none
CCCCn1nc2cc(C(=O)N[C@H](C)C3CCCCC3)ccc2c1OCC	CHT block -11 | CHT inh conf 5.4% | HEK293 CHT ctr inactive
O=c1cnnc(Nc2ccc(Cl)c(C(F)(F)F)c2)[nH]1	none
O=C(Cn1cc2c(n1)CCCC2)N1CCc2ccccc21	none
